Measurements: ChEMBL document CHEMBL1255494, “In vivo comparison of the pharmacodynamic targets for echinocandin drugs against Candida species” (Antimicrob Agents Chemother, 2010)
Values after ≈ are worked out from the molar mass of the structure shown. *1 amine or outer side, *2 acyl side, *3 side chain or, on linkers, in order; H or OH if unused. Where a SMILES comes first, the peptide text is derived from it. Bridges are numbered along the chain shown (N, C = ends). [ ]: non-standard residue; d: D form. The star is where a group is joined. pTerphenylCO(4''-OnC5H11) = CCCCCOc1ccc(-c2ccc(-c3ccc(C(=O)*)cc3)cc2)cc1; Orn(4R-OH,5R-OH) = O=C([C@H](C[C@@H](O)[C@@H](O)N[*:3])N[*:1])[*:2]; hTyr(3S-OH,4S-OH) = N[C@H](C(=O)O)[C@H](O)[C@@H](O)c1ccc(O)cc1; Pro(3S-OH,4S-Me) = C[C@H]1CN[C@H](C(=O)O)[C@H]1O; Hyp = O=C(O)[C@@H]1C[C@@H](O)CN1

What was measured:
Mus musculus = assay: Protein binding in Candida albicans infected neutropenic ICR Swiss mouse at 80 mg/kg, ip; format: ADME, organism-based; set-up: dose 80 mg/kg, route intraperitoneal; settings: in vivo
[1] = Ratio of AUC (0 to 24 hrs) in Candida albicans infected neutropenic ICR Swiss mouse to MIC for Candida albicans at static dose after 24 hrs; format: functional
Procedure, shortened: (§1)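 Neutropenic mice were infected iv and treated 2 h later. Four to six ip dose levels (0.078–160 mg/kg) were given every 24 h for 4 days, 3 mice per regimen. Kidney CFU were counted at 96 h. A sigmoid dose-effect model gave the static and 1-log-kill doses relative to burden at therapy start.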

[2] = Ratio of AUC (0 to 24 hrs) in Candida glabrata infected neutropenic ICR Swiss mouse to MIC for Candida glabrata at static dose after 24 hrs; format: functional; procedure, shortened: as §1
[3] = Ratio of AUC (0 to 24 hrs) in Candida parapsilosis infected neutropenic ICR Swiss mouse to MIC for Candida parapsilosis at static dose after 24 hrs; format: functional; procedure, shortened: as §1
[4] = Ratio of fAUC (0 to 24 hrs) in Candida albicans infected neutropenic ICR Swiss mouse to MIC for Candida albicans at static dose after 24 hrs; format: functional
[5] = Ratio of fAUC (0 to 24 hrs) in Candida glabrata infected neutropenic ICR Swiss mouse to MIC for Candida glabrata at static dose after 24 hrs; format: functional
[6] = Ratio of AUC (0 to 24 hrs) in Candida albicans infected neutropenic ICR Swiss mouse to MIC for Candida albicans at 1 log kill dose after 24 hrs; format: functional; procedure, shortened: as §1
[7] = Ratio of AUC (0 to 24 hrs) in Candida glabrata infected neutropenic ICR Swiss mouse to MIC for Candida glabrata at 1 log kill dose after 24 hrs; format: functional; procedure, shortened: as §1
[8] = Ratio of fAUC (0 to 24 hrs) in Candida albicans infected neutropenic ICR Swiss mouse to MIC for Candida albicans at 1 log kill dose after 24 hrs; format: functional
[9] = Ratio of fAUC (0 to 24 hrs) in Candida glabrata infected neutropenic ICR Swiss mouse to MIC for Candida glabrata at 1 log kill dose after 24 hrs; format: functional
[10] = Ratio of fAUC (0 to 24 hrs) in Candida parapsilosis infected neutropenic ICR Swiss mouse to MIC for Candida parapsilosis at 1 log kill dose after 24 hrs; format: functional
Candida albicans [11] = assay: Fungistatic activity against Candida albicans infected in neutropenic ICR Swiss mouse after 24 hrs; format: functional
Procedure, shortened: (§2)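 Female ICR Swiss mice, neutropenic via cyclophosphamide s.c. (150 mg/kg day −4, 100 mg/kg day −1 and day +2), infected by tail-vein injection of clinical isolates 2 h before therapy. Intraperitoneal dosing every 24 h for 4 days, 4–6 dose levels from 0.078 to 160 mg/kg, 3 mice per regimen. Kidney CFU counted at 96 h. Sigmoid dose-effect fit gives static dose and 1 log kill dose relative to burden at start of therapy.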

Nakaseomyces glabratus [12] = assay: Fungistatic activity against Candida glabrata infected in neutropenic ICR Swiss mouse after 24 hrs; format: functional; procedure, shortened: as §2
Candida albicans [13] = assay: Antifungal activity against Candida albicans infected in ICR Swiss mouse assessed as log reduction in bacterial count […]; format: functional; procedure, shortened: as §2
Candida parapsilosis [14] = assay: Antifungal activity against Candida parapsilosis infected in ICR Swiss mouse assessed log reduction in bacterial count […]; format: functional; procedure, shortened: as §2
Nakaseomyces glabratus [15] = assay: Antifungal activity against Candida glabrata infected in ICR Swiss mouse; format: functional; procedure, shortened: as §2
Candida albicans [16] = assay: Antifungal activity against Candida albicans 98-17 after 24 hrs; format: functional; settings: 98-17, 24 h
Procedure, shortened: (§3)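 MICs by CLSI M27-A3 broth dilution in RPMI 1640, inoculum 0.5 × 10³ to 2.5 × 10³ cells/ml, 35°C. Read visually at 24 h as the lowest concentration giving ≥50% growth reduction versus control. Run on three occasions in duplicate and reported as the mean. C. krusei ATCC 6258 and C. parapsilosis ATCC 22019 served as QC strains.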

Candida albicans [17] = assay: Antifungal activity against Candida albicans 98-210 after 24 hrs; format: functional; settings: 98-210, 24 h
Procedure, shortened: (§4)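 Broth microdilution per CLSI M27-A3 in RPMI 1640; inoculum 0.5 × 10³ to 2.5 × 10³ cells/ml, 35°C. […] Three separate occasions in duplicate, mean reported; C. krusei ATCC 6258 and C. parapsilosis ATCC 22019 as daily QC.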

Candida albicans [18] = assay: Antifungal activity against Candida albicans 580 after 24 hrs; format: functional; settings: Candida albicans, 580, 24 h; procedure, shortened: as §4
Candida albicans [19] = assay: Antifungal activity against Candida albicans 570 after 24 hrs; format: functional; settings: Candida albicans, 570, 24 h; procedure, shortened: as §3
Nakaseomyces glabratus [20] = assay: Antifungal activity against Candida glabrata 5592 after 24 hrs; format: functional; settings: Nakaseomyces glabratus, 5592, 24 h; procedure, shortened: as §4
Nakaseomyces glabratus [21] = assay: Antifungal activity against Candida glabrata 513 after 24 hrs; format: functional; settings: Nakaseomyces glabratus, 513, 24 h; procedure, shortened: as §4
Nakaseomyces glabratus [22] = assay: Antifungal activity against Candida glabrata 33609 after 24 hrs; format: functional; settings: Nakaseomyces glabratus, 33609, 24 h; procedure, shortened: as §4
Nakaseomyces glabratus [23] = assay: Antifungal activity against Candida glabrata 32930 after 24 hrs; format: functional; settings: Nakaseomyces glabratus, 32930, 24 h; procedure, shortened: as §4
Nakaseomyces glabratus [24] = assay: Antifungal activity against Candida glabrata 33616 after 24 hrs; format: functional; settings: Nakaseomyces glabratus, 33616, 24 h; procedure, shortened: as §3
Nakaseomyces glabratus [25] = assay: Antifungal activity against Candida glabrata 34341 after 24 hrs; format: functional; settings: Nakaseomyces glabratus, 34341, 24 h; procedure, shortened: as §3
Nakaseomyces glabratus [26] = assay: Antifungal activity against Candida glabrata 37661 after 24 hrs; format: functional; settings: Nakaseomyces glabratus, 37661, 24 h; procedure, shortened: as §3
Candida metapsilosis = assay: Antifungal activity against Candida metapsilosis 20463.02 after 24 hrs; format: functional; settings: Lodderomyces metapsilosis, 20463.02, 24 h; procedure, shortened: as §3
Candida parapsilosis [27] = assay: Antifungal activity against Candida parapsilosis 20450.096 after 24 hrs; format: functional; settings: Lodderomyces parapsilosis, 20450.096, 24 h; procedure, shortened: as §3
Candida parapsilosis [28] = assay: Antifungal activity against Candida parapsilosis 20385.079 after 24 hrs; format: functional; settings: Lodderomyces parapsilosis, 20385.079, 24 h; procedure, shortened: as §3
Candida parapsilosis [29] = assay: Antifungal activity against Candida parapsilosis 20477.048 after 24 hrs; format: functional; settings: Lodderomyces parapsilosis, 20477.048, 24 h; procedure, shortened: as §3
Candida parapsilosis [30] = assay: Antifungal activity against Candida parapsilosis 20423.078 after 24 hrs; format: functional; settings: Lodderomyces parapsilosis, 20423.078, 24 h; procedure, shortened: as §3
Candida parapsilosis [31] = assay: Antifungal activity against Candida parapsilosis 20562.03 after 24 hrs; format: functional; settings: Lodderomyces parapsilosis, 20562.03, 24 h; procedure, shortened: as §3
Candida parapsilosis [32] = assay: Antifungal activity against Candida parapsilosis 20489.085 after 24 hrs; format: functional; settings: Lodderomyces parapsilosis, 20489.085, 24 h; procedure, shortened: as §4
Candida parapsilosis [33] = assay: Antifungal activity against Candida parapsilosis 20557.012 after 24 hrs; format: functional; settings: Lodderomyces parapsilosis, 20557.012, 24 h; procedure, shortened: as §3
Candida parapsilosis [34] = assay: Antifungal activity against Candida parapsilosis 20435.057 after 24 hrs; format: functional; settings: Lodderomyces parapsilosis, 20435.057, 24 h; procedure, shortened: as §3
[35] = AUC (0 to 24 hrs) in Candida albicans infected neutropenic ICR Swiss mouse at 80 mg/kg, ip; format: ADME, organism-based; set-up: time < 24 hr, dose 80 mg/kg, route intraperitoneal; settings: plasma
Procedure, shortened: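 Neutropenic female ICR Swiss mice (cyclophosphamide sc at 150 mg/kg on day −4, 100 mg/kg on day −1 and day +2) infected iv via tail vein with Candida; single ip doses of 5, 20 or 80 mg/kg. Serum drawn from 3 mice per time point at eight time points and assayed by microbiologic assay (C. albicans K1) or […]. Noncompartmental analysis; AUC by trapezoidal rule.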

CCCCCOc1ccc(-c2ccc(-c3ccc(C(=O)N[C@H]4C[C@@H](O)[C@@H](O)NC(=O)[C@@H]5[C@@H](O)[C@@H](C)CN5C(=O)[C@H]([C@@H](C)O)NC(=O)[C@H]([C@H](O)[C@@H](O)c5ccc(O)cc5)NC(=O)[C@@H]5C[C@@H](O)CN5C(=O)[C@H]([C@@H](C)O)NC4=O)cc3)cc2)cc1 [ANIDULAFUNGIN] ({pTerphenylCO(4''-OnC5H11)}-[Orn(4R-OH,5R-OH)]T[Hyp][hTyr(3S-OH,4S-OH)]T[Pro(3S-OH,4S-Me)]; lactam 1-C)
Activity (Mus musculus): 99% | Ratio [1]: 2782 | Ratio [2]: 1366 | Ratio [3]: 1154 | Ratio [4]: 27.8 | Ratio [5]: 13.7 | Ratio [6]: 9125 | Ratio [7]: 3188 | Ratio [8]: 91 | Ratio [9]: 32 | Ratio [10]: 22 | Activity (Candida albicans [11]): 2.32 mg/kg | Activity (Nakaseomyces glabratus [12]): 21.1 mg/kg | Activity (Candida albicans [13]): 4.25 mg/kg | Activity (Candida parapsilosis [14]): 47 mg/kg | Emax (Nakaseomyces glabratus [15]): 6 log10 CFU/kidneys | ED50 (Nakaseomyces glabratus [15]; Nakaseomyces glabratus): 15.5 mg/kg | MIC (Candida albicans [16]): 0.03 µg/mL (≈ 0.0263 µM) | MIC (Candida albicans [17]): 0.015 µg/mL (≈ 0.0132 µM) | MIC (Candida albicans [18]): 0.015 µg/mL (≈ 0.0132 µM) | MIC (Candida albicans [19]): 0.03 µg/mL (≈ 0.0263 µM) | MIC (Nakaseomyces glabratus [20]): 0.06 µg/mL (≈ 0.0526 µM) | MIC (Nakaseomyces glabratus [21]): 0.06 µg/mL (≈ 0.0526 µM) | MIC (Nakaseomyces glabratus [22]): 0.03 µg/mL (≈ 0.0263 µM) | MIC (Nakaseomyces glabratus [23]): 0.06 µg/mL (≈ 0.0526 µM) | MIC (Nakaseomyces glabratus [24]): 1 µg/mL (≈ 0.877 µM) | MIC (Nakaseomyces glabratus [25]): 0.12 µg/mL (≈ 0.105 µM) | MIC (Nakaseomyces glabratus [26]): 2 µg/mL (≈ 1.75 µM) | MIC (Candida metapsilosis): 0.25 µg/mL (≈ 0.219 µM) | MIC (Candida parapsilosis [27]): 1 µg/mL (≈ 0.877 µM) | MIC (Candida parapsilosis [28]): 1 µg/mL (≈ 0.877 µM) | MIC (Candida parapsilosis [29]): 2 µg/mL (≈ 1.75 µM) | MIC (Candida parapsilosis [30]): 1 µg/mL (≈ 0.877 µM) | MIC (Candida parapsilosis [31]): 1 µg/mL (≈ 0.877 µM) | MIC (Candida parapsilosis [32]): 1 µg/mL (≈ 0.877 µM) | MIC (Candida parapsilosis [33]): 0.5 µg/mL (≈ 0.438 µM) | MIC (Candida parapsilosis [34]): 1 µg/mL (≈ 0.877 µM) | AUC(0-t) at 24 h [35]: 1980 µg·h/mL
